Measured values from different studies.
Each line is one published result; the experiments were not run side by side.
Target: Serine/threonine-protein kinase NLK (NLK, Homo sapiens, UniProt Q9UBE8)
Sequence (Q9UBE8 1-527, as in one of the studies): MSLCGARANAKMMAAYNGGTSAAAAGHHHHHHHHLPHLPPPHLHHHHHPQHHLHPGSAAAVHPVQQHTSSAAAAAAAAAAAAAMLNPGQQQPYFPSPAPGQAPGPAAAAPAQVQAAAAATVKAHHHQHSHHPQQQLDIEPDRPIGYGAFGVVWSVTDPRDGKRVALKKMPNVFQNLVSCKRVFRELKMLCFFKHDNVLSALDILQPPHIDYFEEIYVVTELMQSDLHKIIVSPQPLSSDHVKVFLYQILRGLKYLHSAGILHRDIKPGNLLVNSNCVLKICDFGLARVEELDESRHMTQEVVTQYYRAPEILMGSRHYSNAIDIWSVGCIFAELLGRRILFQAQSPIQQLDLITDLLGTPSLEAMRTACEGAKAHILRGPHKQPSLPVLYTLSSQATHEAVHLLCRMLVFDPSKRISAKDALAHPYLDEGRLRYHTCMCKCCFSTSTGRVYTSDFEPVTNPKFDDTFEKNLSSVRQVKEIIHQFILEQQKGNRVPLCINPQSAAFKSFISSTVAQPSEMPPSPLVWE

Compound	read-out	action	method	tested at	quantity	value
CSc1cccnc1N1CCN(Cc2nc3ccccc3[nH]2)CC1	binding		competition with immobilised ligand	1 µM	remaining binding	100%
CCN(CC)c1ccc(C2=NNC(=O)CC2C)cc1[N+](=O)[O-] (stereo not shown)	enzyme activity	inhibitor		10 µM	remaining activity	105%
COc1cc(Cl)c(C(=O)N[C@@H](CN[C@H]2CC[C@@H](N)CC2)Cc2ccc(C#N)cc2)cc1-c1ccc(CN[C@H](C)c2ccc(C)cc2)o1	enzyme activity	inhibitor		1 µM	remaining activity	88%
O=C1Nc2ccc(Cl)cc2C1=Cc1cc(Cl)c(O)c(Cl)c1	cell-free assay			0.5 µM	remaining signal	38.9%
O=C(NCCCC1CCCCC1)c1ccc(CNC(=O)c2cnn(-c3ccccc3)c2C(F)(F)F)cc1	cell-free assay		competition with immobilised ligand	0.1 µM	remaining binding	100%
CCN(CC)CCNC(=O)c1c(C)[nH]c(/C=C2\C(=O)Nc3ccc(F)cc32)c1C	enzyme activity	inhibitor		0.3 µM	inhibition	-7%
Cc1sc(C(=O)NC2COC2)cc1-n1cc(NC(=O)Nc2c(F)cccc2Cl)cn1	enzyme activity	inhibitor		10 µM	remaining activity	85.2%
Cc1ccc(Nc2nccc(N(C)c3ccc4c(C)n(C)nc4c3)n2)cc1S(N)(=O)=O	enzyme activity	inhibitor		0.3 µM	inhibition	19%
CC(C)(C)c1nc(-c2cccc(NS(=O)(=O)c3c(F)cccc3F)c2F)c(-c2ccnc(N)n2)s1	enzyme activity	inhibitor	radiometric	1 µM	remaining activity	78%
Cc1ccc(NC(=O)c2ccc(C)c(C(F)(F)F)c2)cc1C#Cc1nn(C2CCC(O)CC2)c2ncnc(N)c12 (stereo not shown)	cell-free assay			10 µM	remaining signal	82%
Cn1cncc1C1=CN(c2ncnc3[nH]cnc23)CCS1	enzyme activity	inhibitor	radiometric	50 nM	inhibition	19.6%
CC(=O)C1=C(C)N(c2cccc(C(F)(F)F)c2)C(=O)N[C@@H]1c1ccc(C#N)nc1	cell-free assay		competition with immobilised ligand	1 µM	remaining binding	93%
Nc1ncnc2occ(-c3ccc(NC(=O)Nc4cc(C(F)(F)F)ccc4F)cc3)c12	cell-free assay			20 µM	remaining signal	19%
O=C(NCc1ncc(C(F)(F)F)cc1Cl)c1ccc2c(c1)C1(CCS(=O)(=O)CC1)[C@H](C1CC1)N2S(=O)(=O)c1ccc(F)cc1	cell-free assay		competition with immobilised ligand	1 µM	remaining binding	100%
Cc1cnc(NC2CCOCC2)nc1-n1cnc(C(=O)NC(CN)c2cc(F)cc(Cl)c2)c1 (stereo not shown)	enzyme activity	inhibitor	radiometric	1 µM	remaining activity	47%
CNC(=O)Nc1ccc2c(c1)CC[C@@]21OC(=O)N(CC(=O)N(Cc2ccc(F)cc2)[C@@H](C)C(F)(F)F)C1=O	binding		competition with immobilised ligand	1 µM	remaining binding	82%
Cc1ccc(C(=O)Nc2ccc(CN3CCN(C)CC3)c(C(F)(F)F)c2)cc1C#Cc1cnc2cccnn12	cell-free assay			23.5 nM	remaining signal	52%
C[C@H](c1ccnc(Nc2nc3ccc(-c4cc(N(C)C)ncn4)cc3[nH]2)c1)N1CCN(C(=O)CC(F)(F)F)CC1	cell-free assay		competition with immobilised ligand	0.1 µM	remaining binding	88%
CN1CC(Oc2cnc(C#N)cc2-c2ccn3nc(NC(=O)C4CC4)cc3c2)C1	enzyme activity	inhibitor		1 µM	inhibition	10%
